Series [1] relates to L. donovani wild type AG83 (WT) promastigotes. Description: MTT survival of wild type promastigotes. The series is classed as cell-based. The following applies: Leishmania donovani, 48 h. The procedure, abridged:
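AG83 promastigotes were kept in M199 (pH 5.5) with 10% FBS. Late-exponential cells, diluted to 2 × 10^6/ml, were exposed to varying concentrations of test compound prepared in FBS-free M199 for 48, 72 and 96 h. Viability was read by MTT at 570 nm as % survival (mean, standard error, three independent experiments). IC50 came from a log(inhibitor) vs normalised response fit.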

For series [2], the system named is pLP2-LdAI transfected promastigotes (WT-LdAI). Description: MTT survival of LdAI over-expressing promastigotes. The series is classed as cell-based, Leishmania donovani.
Series [3] concerns LdAI transfected amastigotes (WT-LdAI). In words: MTT survival of LdAI transfected axenic amastigotes. Format: cell-based, Leishmania donovani.
Series [4] deals with LdAI transcript in promastigotes. Description: Semi quantitative RT-PCR and real-time PCR of LdAI expression, promastigotes. The series is classed as cell-based, Leishmania donovani. The following applies: 0.125 μg/ml AmB for 8 h vs untreated.
Series [5] has as its system LdAI transcript in axenic amastigotes. In words: Real-time PCR of LdAI expression, axenic amastigotes. Format: cell-based, Leishmania donovani. The note with it: AmB treated vs untreated. For orientation: Real-time PCR tracks product formation cycle by cycle.
Series [6] addresses T1, LdAI (Leishmania donovani, UniProt A0A3Q8IA09).
T1 sequence (A0A3Q8IA09 1-398): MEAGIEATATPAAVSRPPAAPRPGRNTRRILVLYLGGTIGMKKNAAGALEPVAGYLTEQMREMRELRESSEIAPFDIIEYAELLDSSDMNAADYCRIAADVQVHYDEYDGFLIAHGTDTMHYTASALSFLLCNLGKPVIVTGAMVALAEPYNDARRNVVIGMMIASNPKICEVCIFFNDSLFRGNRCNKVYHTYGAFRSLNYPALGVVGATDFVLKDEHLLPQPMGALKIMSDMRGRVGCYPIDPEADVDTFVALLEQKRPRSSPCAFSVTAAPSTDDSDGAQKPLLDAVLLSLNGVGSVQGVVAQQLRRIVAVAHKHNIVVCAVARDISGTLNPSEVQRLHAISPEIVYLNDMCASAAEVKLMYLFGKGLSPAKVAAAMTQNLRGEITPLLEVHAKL
In words: Fluorometric titration of ligands with LdAI. The series is classed as binding. The procedure, abridged:
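Fluorometric titrations at 298 K in 20 mM Tris, 150 mM NaCl, pH 8.0. Constant enzyme was titrated with increasing ligand (Asp, Glu or test compound), with a 300 s pre-scan delay. Excitation was 274 nm and emission was recorded 290–400 nm. Kd came from a single-site specific binding fit, Y = Bmax*X/(Kd + X).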

Series [7] addresses T1, LdAI. In words: Isothermal titration calorimetry with LdAI. Format: binding. The following applies: for N (Drug/LdAI) / TΔS / ΔH / ΔG: ITC, direct titration; for N (Drug/LdAI) / TΔS / ΔH: 3 μM LdAI, 298 K; for ΔG: ΔG= ΔH−TΔS. The procedure, abridged: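 Direct ITC at 298 K in 20 mM Tris, 150 mM NaCl, pH 8.0. LdAI in the cell was titrated with test compound: one small injection, then 25 injections. Heats of dilution were normalised by buffer titrations. A single-site model with Levenberg–Marquardt nonlinear fitting gave Ka, ΔH and ΔS, and ΔG was calculated as ΔH − TΔS.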
In general terms: In ITC the heat of successive injections is recorded.

Series [8] concerns the target T1, LdAI. Description: Competitive inhibition assay, Gln hydrolysis kinetics. The series is classed as biochemical. The following applies: Gln as substrate, LdAI alone, no inhibitor.
Substrate in series [9]: NC(=O)CC[C@H](N)C(=O)O
The description is as above. The series is classed as biochemical, Leishmania donovani. The following applies: other: Gln as substrate, LdAI alone, no inhibitor; pH 8.0; 25.0 °C.

The term IC50 denotes the midpoint of a concentration-inhibition curve. High values mean weaker potency, low ones greater potency. For `C[C@@H]1[C@H](O)[C@@H](C)/C=C/C=C/C=C/C=C/C=C/C=C/C=C/[C@H](O[C@@H]2O[C@H](C)[C@@H](O)[C@H](N)[C@@H]2O)C[C@@H]2O[C@](O)(C[C@@H](O)C[C@@H](O)[C@H](O)CC[C@@H](O)C[C@@H](O)CC(=O)O[C@H]1C)C[C@H](O)[C@H]2C(=O)O` [AmB, Amphotericin B], the IC50 in series [1] was 600 ± 70 nM; in series [2] (Leishmania donovani, 48 h) it was 2200 ± 300 nM; in series [3] (Leishmania donovani, 48 h), 1900 ± 600 nM. Also, the figures for the “lower IC90 in wild-type than in LdAI over-expressing parasites” value in [2] (promastigote form) and in series [3] (amastigote form) were “three” and “eight”, respectively. For the same molecule, the “increase in IC50, LdAI transfected vs non-transfected” value in series [2] (promastigotes) is listed as “three”; in series [3] (amastigotes) it was “eight”. In series [4], the “enhancement in LdAI transcription (semiquantitative PCR)” value worked out at 2.5 fold. Also, the “increase in LdAI transcript expression (quantitative real time PCR)” value in series [4] is on record as “four”; in [5], “five”.
By Kd is commonly meant the concentration at which binding is half-saturated. In series [6], `N[C@@H](CC(=O)O)C(=O)O` [Asp, L-aspartic acid] had a Kd of 2400 ± 400 nM. For the same molecule, in series [7], the Kd is 7700 nM, the “N (Drug/LdAI)” value came to 4.0 ± 0.7, the TΔS is 0.64 kcal/mol and the ΔH is -6.34 ± 0.3 kcal/mol. The ΔG in series [7] was -6.98 kcal/mol.
As for `NC(=O)CC[C@H](N)C(=O)O` [Gln, L-glutamine], the Vmax in series [8] is reported as 267.9 ± 7.6.
In series [6], `N[C@@H](CCC(=O)O)C(=O)O` [Glu, L-glutamic acid] yielded a Kd of 11600 ± 1300 nM. For the same molecule, in series [7], the Kd was determined as 5000 nM, the “N (Drug/LdAI)” value worked out at 2.14 ± 0.6, the TΔS is -18.38 kcal/mol and the ΔH was -25.6 ± 1.1 kcal/mol. The same molecule came in with a ΔG in [7] of -7.22 kcal/mol.

B1: LdAI (Leishmania donovani) (protein)
chain: MEAGIEATATPAAVSRPPAAPRPGRNTRRILVLYLGGTIGMKKNAAGALEPVAGYLTEQMREMRELRESSEIAPFDIIEYAELLDSSDMNAADYCRIAADVQVHYDEYDGFLIAHGTDTMHYTASALSFLLCNLGKPVIVTGAMVALAEPYNDARRNVVIGMMIASNPKICEVCIFFNDSLFRGNRCNKVYHTYGAFRSLNYPALGVVGATDFVLKDEHLLPQPMGALKIMSDMRGRVGCYPIDPEADVDTFVALLEQKRPRSSPCAFSVTAAPSTDDSDGAQKPLLDAVLLSLNGVGSVQGVVAQQLRRIVAVAHKHNIVVCAVARDISGTLNPSEVQRLHAISPEIVYLNDMCASAAEVKLMYLFGKGLSPAKVAAAMTQNLRGEITPLLEVHAKL
Usually Km stands for the concentration of substrate that gives half-maximal velocity. Take B1: the Km in series [9] is on record as 9.5 ± 0.8 mM.

Values taken from article PMC5633258 (International Journal for Parasitology: Drugs and Drug …, 2017).
